The source made the active and inactive calls. The rule behind the calls is not given here.
Columns and labels:
[1] = tested on: SW-620; test: Cell cycle arrest in human SW620 cells assessed as accumulation at G0/G1 phase at 1 uM after 48 hrs using propidium iodide staining by flow cytometry (reference value: 47.8 +/- 1.2%); format: functional
[2] = tested on: HCT-116; test: Induction of apoptosis in human HCT116 cells expressing p21 siRNA assessed as increase of expression of cleaved caspase-9 and caspase-3 at 10 uM after 24 hrs by immunoblotting; format: functional, cell-based
Method in brief: (§1)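 Cells transfected with 100 nM scrambled or p21 siRNA for 4 h, then grown 24 h in complete medium and treated with 10 μM for 24 h. p21, caspase-9/-3 and cleaved forms analysed by 15% SDS-PAGE immunoblot with densitometry. Means ± SD, three experiments in triplicate.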

[3] = tested on: SW-620; test: Decrease of cyclin A expression in human SW620 cells after 24 hrs by immunoblotting; format: functional, cell-based
Method in brief: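 HCT-116 or SW-620 cells exposed to 0–10 μM for 24 h. Cells lysed in Tris/NaCl/EDTA/1% Triton X-100 buffer with protease and phosphatase inhibitors at 4 °C, protein measured by BCA. Lysates run on 10–12.5% SDS-PAGE and immunoblotted, ECL detection. Cdk2, cyclin A and cyclin E antibodies used at 1:500; β-actin as loading control.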

[4] = tested on: HCT-116; test: Cell cycle arrest in human HCT116 cells assessed as accumulation at S phase at 0.1 uM after 48 hrs using propidium iodide staining by flow cytometry (reference value: 36.3 +/- 1.7%); format: functional
[5] = tested on: SW-620; test: Cell cycle arrest in human SW620 cells assessed as accumulation at S phase after 48 hrs using propidium iodide staining by flow cytometry; format: functional, cell-based
[6] = tested on: HCT-116; test: Cell cycle arrest in human HCT116 cells assessed as accumulation at S phase at 5 uM after 48 hrs using propidium iodide staining by flow cytometry (reference value: 36.3 +/- 1.7%); format: functional
[7] = tested on: SW-620; test: Cell cycle arrest in human SW620 cells assessed as accumulation at G2/M phase at 0.5 uM after 48 hrs using propidium iodide staining by flow cytometry (reference value: 9.1 +/- 0.3%); format: functional
[8] = tested on: SW-620; test: Cytotoxicity against human SW620 cells at 0.5 to 10 uM; format: functional, cell-based; settings: TDE = time-dependent effect
Method in brief: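 SW-620 cells seeded at 10^5 per well in RPMI 1640 + 10% FBS at 37 °C, then treated when subconfluent with 0–10 μM for 48 h (or 10 μM for 24–72 h). Ethanol vehicle, at most 0.01% v/v final. Cells trypsinized and counted on a hemocytometer. Result given as % of control, means ± SD of three experiments in triplicate.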

[9] = tested on: SW-620; test: Effect on p27 expression in p53 deficient human SW620 cells at 0.5 to 10 uM after 24 hrs by immunoblotting; format: functional, cell-based
[10] = tested on: SW-620; test: Cytotoxicity against human SW620 cells expressing p21 siRNA at 10 uM after 24 hrs by trypan blue staining; format: functional, cell-based
Method in brief: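 Cells plated at 5 × 10^4 per well and transfected with 100 nM scrambled or p21 siRNA in OPTI-MEM for 4 h. Complete RPMI medium was added and cells grown a further 24 h, then exposed to 10 μM for 24 h. Viability measured by direct count after trypan blue staining. Morphology viewed by phase-contrast at 200×. Means ± SD, three experiments in triplicate.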

[11] = tested on: SW-620; test: Induction of apoptosis in human SW620 cells expressing p21 siRNA assessed as increase of expression of cleaved caspase-9 and caspase-3 at 10 uM after 24 hrs by immunoblotting; format: functional, cell-based; method in brief: as §1
[12] = tested on: SW-620; test: Cytotoxicity against human SW620 cells assessed as cell growth inhibition at 10 uM after 48 hrs; format: functional; settings: SW-620, 48 h, read-out: GI
Method in brief: (§2)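 Cells seeded at 10^5 per well in RPMI 1640/10% FBS at 37 °C. Subconfluent cells exposed to 0, 0.1, 0.5, 1, 2, 5 or 10 μM for 48 h, or to 10 μM for 24, 48 and 72 h; ethanol vehicle, at most 0.01% v/v final. Cells trypsinized and counted by hemocytometer. Viability as % of control, means ± SD, three experiments in triplicate.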

[13] = tested on: SW-620; test: Cytotoxicity against human SW620 cells assessed as cell viability at 10 uM after 48 to 72 hrs; format: functional, cell-based; method in brief: as §2
[14] = tested on: HCT-116; test: Increase of p21 expression in human HCT116 cells at 0.1 to 10 uM after 24 hrs by immunoblotting; format: functional, cell-based
Method in brief: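 HCT-116 or SW-620 cells treated with 0–10 μM for 24 h. Lysates probed for p21 by SDS-PAGE immunoblotting with ECL detection; β-actin as loading control.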

[15] = tested on: HCT-116; test: Cell cycle arrest in human HCT116 cells assessed as accumulation at G2/M phase at 10 uM after 48 hrs using propidium iodide staining by flow cytometry (reference value: 7.1 +/- 0.3%); format: functional
[16] = tested on: SW-620; test: Cell cycle arrest in human SW620 cells assessed as accumulation at G2/M phase at 5 uM after 48 hrs using propidium iodide staining by flow cytometry (reference value: 9.1 +/- 0.3%); format: functional
[17] = tested on: HCT-116; test: Cytotoxicity against human HCT116 cells expressing p21 siRNA at 10 uM after 24 hrs by trypan blue staining; format: functional, cell-based
Method in brief: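 Cells plated at 5 × 10^4 per well and transfected 4 h with 100 nM p21 or scrambled siRNA in OPTI-MEM, then grown 24 h in complete medium. Exposed to 10 μM for 24 h. Viability by trypan blue exclusion and direct counting. Means ± SD, three experiments in triplicate, compared with the scrambled-siRNA group.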

[18] = tested on: HCT-116; test: Cell cycle arrest in human HCT116 cells assessed as accumulation at G2/M phase at 0.1 uM after 48 hrs using propidium iodide staining by flow cytometry (reference value: 7.1 +/- 0.3%); format: functional
[19] = tested on: HCT-116; test: Cytotoxicity against human HCT116 cells assessed as cell viability at 0.1 to 2 uM after 24 to 72 hrs; format: functional, cell-based; method in brief: as §2

Q: Which Activity [1] does the source give for `CC(C)c1cccc(=O)c(O)c1` [HINOKITIOL] here?
A: 45.6%

Q: What about the Activity [2] of the same compound?
A: inactive

Q: What about the Activity [3] of the same compound?
A: Dose-dependent effect

Q: And the Activity [4]?
A: 34.4%

Q: And the Activity [5]?
A: Dose-dependent effect

Q: And the Activity [6]?
A: 43.5%

Q: And the Activity [7]?
A: 8.4%

Q: What about the Activity [8] of the same compound?
A: tde

Q: And the Activity [9]?
A: inactive

Q: And the Activity [10]?
A: inactive

Q: What about the Activity [11] of the same compound?
A: inactive

Q: What about the inhibition of growth at 10 µM [12] of the same compound?
A: 63%

Q: What about the Activity [13] of the same compound?
A: Active

Q: And the Activity [14]?
A: Active

Q: And the Activity [15]?
A: 7.4%

Q: And the Activity [16]?
A: 7.2%

Q: What about the Activity [17] of the same compound?
A: inactive

Q: And the Activity [18]?
A: 7.5%

Q: And the Activity [19]?
A: Active
